PubChem BioAssay AID504383 (The Scripps Research Institute Molecular Screening Center, 2011)
Screen size: about 2,500 compounds; about 1,200 (48%) were called active.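 How the source made its calls: active means mean activation above the low control average plus 3 SD, as set in the primary screen (cut at about 12% in these data); inactive means the rest.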 The set was probably picked from earlier hits. The list shows a part of the results.

target: Troponin I, cardiac muscle (Homo sapiens) + Troponin T, cardiac muscle (Homo sapiens) + Troponin C, slow skeletal and cardiac muscles (Homo sapiens) (UniProt P19429+P45379+P63316); experiment: cardiac RTF calcium sensitivity activators, confirmation, biochemical, IANBD-TnC fluorescence, triplicate (AID 504383); conditions: IANBD-labeled cardiac RTF, Ca2+ sensitivity fluorescence; at 7.2 µM; active compounds read high; scaled from EC20 to saturating calcium; tested at EC20 calcium, 0.472 mM;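 further: 0% = DMSO at 0.472 mM calcium and 100% = DMSO at 2.9 mM calcium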
Summary of the method: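 Test system: labelled regulated thin filament protein complex. Dosing: single nominal compound dose of 7.2 µM. Benchmarks: EC20 and EC100 calcium wells. Read-out basis: fluorescence gain scaled between EC20 and EC100 calcium controls. Probe or stimulus: submaximal calcium at 0.472 mM (EC20). Technique: fluorescence. Times: 15 min compound exposure, 25 °C.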

| Structure (SMILES) | activation |
| --- | --- |
| COC(=O)Cc1ccc(NC(=S)NCCCN2CCOCC2)cc1 | 2.97% (inactive) |
| COc1ccc(C2C(C(=O)c3ccccc3)N3c4ccccc4C=CC3C2[N+](=O)[O-])cc1 (stereo not drawn) | 47.8% (active) |
| O=C1NC(=S)/C(=C\c2ccc(-c3ccccc3Cl)o2)S1 | 14.2% (active) |
| CCc1ccc(-n2c(O)c(C=NCCN(CC)CC)c(=O)[nH]c2=O)cc1 | 20.8% (active) |
| CC(C)CCN1C(=O)c2cccc3c(N)ccc(c23)C1=O | 15.7% (active) |
| CCCCCCC(=O)N/N=C/c1ccco1 | 7.23% (inactive) |
| Cc1ccccc1N1C(=O)c2cccc3c(N(C)CCO)ccc(c23)C1=O | 11.1% (inactive) |
| Cc1ccc(NC(=O)CSc2nnc(-c3cccnc3)s2)cc1 | 678% (active) |
| Cc1ccc(N2C(=O)C3C(C(=O)c4ccccc4)=NN(c4ccccc4)C3C2=O)cc1 (stereo not drawn) | 29.5% (active) |
| Cc1ccc(S(=O)(=O)c2cc(C#N)c(=O)[nH]c2N)cc1 | 23.8% (active) |
| O=C(Cn1cnc2ccccc2c1=O)c1ccc(Br)cc1 | 424% (active) |
| CC(=O)Oc1ccc(N2C(=O)C3C(C2=O)C(C(=O)c2ccc(Cl)cc2)N2CCCC32)cc1 (stereo not drawn) | 77.4% (active) |
| O=C(C1CCN(Cc2ccc(OCc3ccccc3)cc2)CC1)N1CCCC1 | -1.48% (inactive) |
| O=C1CCC(=O)N(O)CCCCCNC(=O)CCC(=O)N(O)CCCCNC(=O)CCC(=O)N(O)CCCCCN1 | 1.89% (inactive) |
| O=c1nc2c(O)cccn2c2c1c(=O)[nH]c1ccccc12 | 11.7% (active) |
| CCCC1OC23CCCCC2C(C#N)(C#N)C1(C#N)C(=N)O3 (stereo not drawn) | 179% (active) |
| O=C(N/N=C/c1cc(Cl)cc(Cl)c1O)c1ccncc1 | 17.9% (active) |
| CCOc1cccc(NC(=O)/C(C#N)=C\c2cn(CC(=O)O)c3ccccc23)c1 | 7.03% (inactive) |
| CCN(CC)S(=O)(=O)c1ccc2[nH]cc(C(=O)NCCN3CCCCCC3)c(=O)c2c1 | 34.4% (active) |
| CN1CCS/C1=C/C=C1\SC(=S)N(CC(=O)O)C1=O | 122% (active) |
| CCOC(=O)c1sc(-c2ccc(F)cc2)cc1NC(=O)Nc1ccccc1OC | 37.5% (active) |
| COc1cc(C(=O)Nc2ccc(Cl)c(C(F)(F)F)c2)cc(OC)c1OC | 9.75% (inactive) |
| O=S(=O)(CCN(CCS(=O)(=O)C(F)(F)F)CC1CCCO1)C(F)(F)F (stereo not drawn) | 17.5% (active) |
| C=CCn1c(COc2cccc(C)c2)nnc1SCn1nnc2ccccc2c1=O | 5.98% (inactive) |

| Structure (SMILES) | activation |
| --- | --- |
| COC(=O)c1ccccc1-c1c2ccc(=N)cc-2oc2cc(N)ccc12 | 9.11% (inactive) |
| COc1c(O)cccc1-c1nnn(CCC(=O)OCC(=O)c2ccccc2)n1 | 53.4% (active) |
| NC(=O)NNC1=Nc2cccc3cccc1c23 | 6.47% (inactive) |
| Cc1ccc(C(=O)NN2C(=O)/C(=C/c3cn(C)c4ccccc34)SC2=S)cc1 | 19.4% (active) |
| Cc1ccc(Cn2cc(CCC(=O)O)c3ccccc32)cc1 | 16.7% (active) |
| COCCOC(=O)c1sc(=S)n(CCOC)c1N | 7.49% (inactive) |
| C[C@H](O)C(=O)C1=Nc2c(nc(N)[nH]c2=O)NC1 | -0.23% (inactive) |
| S=C1NC2=C(CCC/C2=C\c2ccccc2)C(c2ccccc2)N1 (stereo not drawn) | 8.03% (inactive) |
| O=C(NCC(=O)N(Cc1cccs1)C(C(=O)NC1CCCCC1)c1ccncc1)c1ccco1 (stereo not drawn) | 3.25% (inactive) |
| CC(=O)C1=C(C)N(Cc2ccccc2)C(=O)N[C@@H]1c1cccc(C(F)(F)F)c1 | 8.59% (inactive) |
| COc1ncnc2c1NC1=C(S2)C(=NCCC(=O)O)CC(C)(C)C1 | 70.3% (active) |
| COc1ccc(/C=C2\Oc3cc(OCC(=O)N4CCC[C@H]4CO)ccc3C2=O)c(OC)c1 | 13.8% (active) |
| COC(=O)c1ccc(Oc2c(F)c(F)nc(N3CCOCC3)c2F)cc1 | 5.29% (inactive) |
| COc1ccc(N(C)S(=O)(=O)c2ccc(Cl)c(C(=O)NCCc3ccc(Cl)cc3)c2)cc1 | 89% (active) |
| Cc1ccc(-c2nc(NC(=O)CSc3cc(C)c4ccccc4n3)ns2)cc1 | 4.39% (inactive) |
| Cn1cc(/C=C2\SC(=S)N(NC(=O)c3cccc(Cl)c3)C2=O)c2ccccc21 | 52.1% (active) |
| COc1ccc(OC)c(NC(=O)c2cc(S(=O)(=O)N(C)C)ccc2N2CCCC2)c1 | 7.08% (inactive) |
| O=C(COc1ccc(Cl)cc1)NCc1ccccc1 | 10.9% (inactive) |
| COc1ccccc1NS(=O)(=O)c1cc(C(=O)NCCN2CCOCC2)ccc1Cl | 2.55% (inactive) |
| CCOC(=O)/C(=C/C1=CC(=C/N(C)C)/C(=O)O1)C(C)=O | 87.4% (active) |
| CC(C)(C)OC(=O)N1CC=C2C(C#N)=C(N)C(C#N)(C#N)C(c3cccs3)C2C1 (stereo not drawn) | 8.81% (inactive) |
| O=C1S/C(=C\c2ccc(N3CCOCC3)o2)C(=O)N1Cc1ccc(F)cc1 | 3.92% (inactive) |
| CCOC(=O)/C(=C/C=C1\Sc2cc(OCC)c(OCC)cc2N1CC)C(C)=O | 40% (active) |
| CC(=O)Nc1ccc(S(=O)(=O)NCCC(=O)OCC(=O)c2cc(C)ccc2C)cc1 | 10.1% (inactive) |
